Assay results taken from ChEMBL document CHEMBL4725371, “A Novel Redox Modulator Induces a GPX4-Mediated Cell Death That Is Dependent on Iron and Reactive Oxygen Species” (J Med Chem, 2020).
The source made the active and inactive calls. The rule behind the calls is not given here.

How the values were obtained:
MIA PaCa-2 [1] = test: Cytotoxicity against human MIA PaCa-2 cells measured after 72 hrs by MTT assay; type: functional, cell-based; conditions: MIA PaCa-2, 72 h
Summary of the method: (§1)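 Cells were kept in RPMI 1640 with 10% FBS at 37 °C, 5% CO₂, under 35 passages. Cells were seeded, attached overnight and treated with compound or DMSO for 72 h. MTT was added at 0.3 mg/mL for 3 h, then dissolved in DMSO and read as absorbance at 570 nm. IC50 was fitted from the curve. Values are mean ± sd of three independent experiments.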

PANC-1 [2] = test: Cytotoxicity against human PANC-1 cells measured after 72 hrs by MTT assay; type: functional, cell-based; conditions: PANC-1, 72 h; summary of the method: as §1
BXPC-3 = test: Cytotoxicity against human BXPC-3 cells measured after 72 hrs by MTT assay; type: functional, cell-based; conditions: BXPC-3, 72 h; summary of the method: as §1
[3] = Drug level in mouse plasma treated with QD394 at 500 uM measured after 0.5 hrs by LC-MS/MS analysis
MIA PaCa-2 [4] = test: Induction of reactive oxygen species in human MIA PaCa-2 cells assessed as reduction in GSH to GSSG ratio at 1 to 2 uM measured after 2 to 4 hrs by GSH/GSSG-glo assay; type: functional, cell-based; conditions: dose microM 1-2, time hrs 2-4
Summary of the method: (§2)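 GSH/GSSG-Glo luminescent assay: 15,000–20,000 MIA PaCa-2 cells per well, attached overnight, treated 2 h and 4 h. Cells were lysed with total or oxidized glutathione reagent, then luciferin generation (30 min, room temperature) and detection reagents added. Luminescence was read after 15 min. Ratio was computed from net RLU as (total − GSSG)/(GSSG/2).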

MIA PaCa-2 [5] = test: Inhibition glutathione synthesis in human MIA PaCa-2 cells at 1 to 2 uM measured after 2 to 4 hrs by GSH/GSSG-glo assay; type: functional, cell-based; conditions: dose microM 1-2, time hrs 2-4; summary of the method: as §2
MIA PaCa-2 [6] = test: Inhibition of colony formation in human MIA PaCa-2 cells at 0.6 uM measured after 7 to 9 days in presence of necroptosis inhibitor necrostatin-1 by crystal violet staining based assay; type: functional, cell-based; conditions: time day 7-9
Summary of the method: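 Cells seeded overnight in 96-well plates at 300 cells/well (MIA PaCa-2) or 600 cells/well (BxPC-3), in RPMI 1640 with 10% FBS. Inhibitor added 1 h before compound, then continuous exposure for 7–9 days until control wells were 80–90% confluent. Stained with 0.05% crystal violet for 30 min, imaged after overnight drying and quantified.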

MIA PaCa-2 [7] = test: Down regulation of PNPT1 expression in human MIA PaCa-2 cells at 3 times IC50 measured after 4 hrs by proteomics analysis; type: functional, cell-based
MIA PaCa-2 [8] = test: Down regulation of LRPPRC expression in human MIA PaCa-2 cells at 3 times IC50 measured after 4 hrs by proteomics analysis; type: functional, cell-based
MIA PaCa-2 [9] = test: Down regulation of LRPPRC expression in human MIA PaCa-2 cells at 3 times IC50 measured after 4 hrs in presence of NAC by proteomics analysis; type: functional, cell-based
MIA PaCa-2 [10] = test: Down regulation of PNPT1 expression in human MIA PaCa-2 cells at 3 times IC50 measured after 4 hrs in presence of NAC by proteomics analysis; type: functional, cell-based
MIA PaCa-2 [11] = test: Down regulation of LRPPRC expression in human MIA PaCa-2 cells at 3 times IC50 measured after 4 hrs in presence of NQO1 inhibitor dicoumarol by proteomics analysis; type: functional, cell-based
MIA PaCa-2 [12] = test: Down regulation of PNPT1 expression in human MIA PaCa-2 cells at 3 times IC50 measured after 4 hrs in presence of NQO1 inhibitor dicoumarol by proteomics analysis; type: functional, cell-based
PANC-1 [13] = test: Down regulation of LRPPRC expression in human PANC-1 cells at 3 times IC50 measured after 1 to 24 hrs by proteomics analysis; type: functional, cell-based; conditions: time hrs 1-24
PANC-1 [14] = test: Down regulation of PNPT1 expression in human PANC-1 cells at 3 times IC50 measured after 1 to 24 hrs by proteomics analysis; type: functional, cell-based; conditions: time hrs 1-24
MIA PaCa-2 [15] = test: Induction of reactive oxygen species in human MIA PaCa-2 cells at 5 to 10 uM measured up to 4 hrs by CM-H2DCFDA dye based fluorescence assay; type: functional, cell-based; conditions: dose microM 5-10, time hrs <=4
Summary of the method: (§3)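 1.8 × 10⁴ cells per well were attached overnight, then loaded with 10 μM CM-H2DCFDA in HBSS for 40 min at 37 °C and washed. Compounds were added in HBSS. Fluorescence was read at Ex 483 / Em 530 nm. TBHP was the positive control. NAC at 3 mM was used where stated.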

MIA PaCa-2 [16] = test: Induction of reactive oxygen species in human MIA PaCa-2 cells at 5 to 10 uM measured after 30 mins in presence of N-acetylcysteine by CM-H2DCFDA dye based fluorescence assay; type: functional, cell-based; conditions: dose microM 5-10, time 30.0 min; summary of the method: as §3
MIA PaCa-2 [17] = test: Induction of ferroptosis in human MIA PaCa-2 cells assessed as increase in lipid peroxidation measured after 24 hrs by C11-BODIPY dye based fluorescence assay; type: functional, cell-based
Summary of the method: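 MIA PaCa-2 cells were treated for the set time, then given 10 μM C11-BODIPY for 30 min at 37 °C and washed. Fluorescence was read at 581/591 nm (reduced dye) and 488/510 nm (oxidized dye). The intensity ratio was compared by unpaired t-test.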

[18] = molecular target: T1, Phospholipid hydroperoxide glutathione peroxidase GPX4 (Homo sapiens) (UniProt P36969); test: Binding affinity to GPX4 in human PANC-1 cells assessed as protein destabilization by measuring reduction in melting temperature at 100 uM measured after 1 hr by thermal shift assay; type: cell-based
T1 sequence (whole entry): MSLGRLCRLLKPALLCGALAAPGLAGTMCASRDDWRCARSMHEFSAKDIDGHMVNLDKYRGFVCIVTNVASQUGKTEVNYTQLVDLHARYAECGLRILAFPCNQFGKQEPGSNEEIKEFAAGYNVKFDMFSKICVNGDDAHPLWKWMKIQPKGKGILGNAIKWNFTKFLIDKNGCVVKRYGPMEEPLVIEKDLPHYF

MIA PaCa-2 [19] = test: Cytotoxicity against human MIA PaCa-2 cells transfected with GPX4 siRNA measured after 72 hrs by MTT assay; type: functional, cell-based
[20] = Half life in mouse liver microsomes at 10 uM in presence of NADPH by LC-MS/MS analysis; type: ADME, Microsome; conditions: microsomes, 10 µM
Summary of the method: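 Compound (10 μM working solution in 0.1 M phosphate buffer with 3.3 mM MgCl₂) was incubated with mouse liver microsomes and NADPH. Verapamil served as reference. Samples were taken at 0, 5, 10, 15, 30, 45 and 60 min and centrifuged at 3500 g. Supernatant was run by LC-MS/MS. t1/2 came from the slope of ln(peak area ratio) against time.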

[21] = Half life in mouse plasma at 500 uM by LC-MS/MS analysis; type: ADME, cell-free
Summary of the method: (§4)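 Compound (500 μM DMSO stock) was added at 1 μL per 500 μL pooled plasma. Samples were taken at 0, 0.17, 0.5, 1, 2 and 4 h and centrifuged at 3500 g for 10 min. Supernatant was run by LC-MS/MS. t1/2 came from the slope of ln(compound/internal standard peak area) against time.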

[22] = Half life in human plasma at 500 uM by LC-MS/MS analysis; type: ADME, cell-free; summary of the method: as §4
[23] = Plasma concentration in CD-1 mouse at 10 mg/kg, ip measured after 7 hrs by LC-MS/MS analysis; type: ADME, organism-based
Summary of the method: (§5)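 CD-1 mice dosed IP at 10 mg/kg or PO at 20 mg/kg, n=2 per route. Blood taken with heparinized pipettes at 0.5, 2, 4 and 7 h and spun at 15,000 rpm for 10 min. Plasma stored at −80 °C, then measured by LC-MS/MS.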

[24] = Plasma concentration in CD-1 mouse at 20 mg/kg, po measured after 7 hrs by LC-MS/MS analysis; type: ADME, organism-based; summary of the method: as §5
[25] = Drug level in CD-1 mouse colon at 20 mg/kg, po measured after 1 hr by LC-MS/MS analysis; type: ADME, organism-based; conditions: in vivo
Summary of the method: (§6)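 Mice received 20 mg/kg PO or 10 mg/kg IV. Organs were collected after 1 h and homogenised in five-fold dissociation solvent. Homogenate was mixed with acetonitrile and internal standard and centrifuged at 3500 g for 10 min. Supernatant was analysed by LC-MS.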

[26] = Drug level in CD-1 mouse colon at 10 mg/kg, iv measured after 1 hr by LC-MS/MS analysis; type: ADME, organism-based; conditions: in vivo; summary of the method: as §6
[27] = Drug metabolism in CD-1 mouse plasma assessed as hydroxylation at 20 mg/kg, po measured after 15 mins by LC-MS/MS analysis; type: ADME, organism-based; conditions: in vivo, 0.25 h
[28] = Drug metabolism in CD-1 mouse plasma assessed as hydroxylation at 10 mg/kg, iv measured after 15 mins by LC-MS/MS analysis; type: ADME, organism-based; conditions: in vivo, 0.25 h
CT26 = test: Antitumor activity against mouse CT26 cells implanted in Balb/c mouse assessed as tumor shrinkage at 10 mg/kg, iv administered three times weekly for 17 days measured 4 hrs post-last dose; type: functional, organism-based; conditions: time 17.0 day
Summary of the method: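 Female Balb/c mice aged 5–6 weeks, implanted subcutaneously in right flank with 1 × 10⁶ CT-26 cells in DPBS. Dosing began 7 days later with randomisation (n = 5/group, mean tumour 97–117 mm³). IV dosing was 3 times weekly and IP dosing was given. Vehicle control given daily IP. Mice were euthanised four hours post-dose after 17 days of dosing.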

MIA PaCa-2 [29] = test: Induction of ferroptosis in human MIA PaCa-2 cells assessed as increase in lipid peroxidation at 20 to 40 uM measured after 24 hrs by C11-BODIPY dye based fluorescence assay; type: functional, cell-based; conditions: dose microM 20-40, time 24.0 hrs
Summary of the method: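 MIA PaCa-2 cells (RPMI 1640, 10% FBS, 37 °C, 5% CO2) exposed to compound for the set time, then 10 μM C11-BODIPY added for 30 min at 37 °C. After two DPBS washes, read in HBSS at 581/591 nm (reduced dye) and 488/510 nm (oxidized dye); emission ratio calculated, unpaired Student's t-test.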

O=C1C(Nc2ccc(-c3cc(Cl)cc(Cl)c3)cc2)=CC(=O)c2ncncc21
IC50 (MIA PaCa-2 [1]): 3.1 µM
IC50 (PANC-1 [2]): 1.9 µM
IC50 (BXPC-3): 3.3 µM

CN1CCN(c2ccc(NC3C(=O)c4cncnc4C(=O)C3O)cc2)CC1 (stereo not given)
Drug uptake [3]: Active

O=C1C(Nc2cccc(-c3ccccc3)c2)=CC(=O)c2ncncc21
IC50 (MIA PaCa-2 [1]): 2.4 µM
IC50 (PANC-1 [2]): 2.3 µM
IC50 (BXPC-3): 5.1 µM

CN1CCN(c2ccc(NC3=CC(=O)c4ncncc4C3=O)cc2)C(O)C1 (stereo not given)
Drug uptake [3]: Active

CC(=O)c1cc2c(o1)C(=O)c1ccccc1C2=O
Activity (MIA PaCa-2 [4]): Active
inhibition (MIA PaCa-2 [5]): Active
inhibition (MIA PaCa-2 [6]): inactive
Activity (MIA PaCa-2 [7]): Active
Activity (MIA PaCa-2 [8]): Active
Activity (MIA PaCa-2 [9]): Active
Activity (MIA PaCa-2 [10]): Active
Activity (MIA PaCa-2 [11]): inactive
Activity (MIA PaCa-2 [12]): inactive
Activity (PANC-1 [13]): inactive
Activity (PANC-1 [14]): inactive

O=C1C(Nc2cccc3c2Cc2ccccc2-3)=CC(=O)c2ncncc21
IC50 (MIA PaCa-2 [1]): 3.1 µM
IC50 (PANC-1 [2]): 4.7 µM
IC50 (BXPC-3): 4.5 µM

CC1=C(Nc2ccc(N3CCN(C)CC3)cc2)C(=O)c2cncnc2C1=O
IC50 (MIA PaCa-2 [1]): 3.63 µM
IC50 (PANC-1 [2]): 0.38 µM
IC50 (BXPC-3): 0.87 µM
Activity (MIA PaCa-2 [15]): Active
Activity (MIA PaCa-2 [16]): inactive
Activity (MIA PaCa-2 [17]): Dose-dependent effect
Activity (MIA PaCa-2 [7]): Active
Activity (MIA PaCa-2 [8]): Active
Activity [18]: Dose-dependent effect
Activity (MIA PaCa-2 [19]): inactive
t1/2 [20]: 0.743 h
half-life at 500 µM [21]: > 2 h
half-life at 500 µM [22]: > 2 h
concentration at 7 h [23]: 6.7 ng/mL
concentration at 7 h [24]: 3.4 ng/mL
Drug uptake [25]: 0.3 mg/kg
Drug uptake [26]: 0.3 mg/kg
Drug metabolism [27]: Metabolite_Detected
Drug metabolism [28]: Metabolite_Detected
Activity (CT26): Active

CN1CCN(c2ccc(NC3=C(SCC(N)C(=O)O)C(=O)c4ncncc4C3=O)cc2)CC1 (stereo not given)
Drug uptake [3]: Active

CN1C(O)CN(c2ccc(NC3=CC(=O)c4ncncc4C3=O)cc2)CC1O (stereo not given)
Drug uptake [3]: Active

CCOc1ccccc1-n1c(C(C)N2CCN(C(=O)COc3ccc(Cl)cc3)CC2)nc2ccccc2c1=O (stereo not given)
Activity (MIA PaCa-2 [29]): Active
